A short description of assay [1]: S. cerevisiae growth inhibition in permissive medium (OD615), pilot counter-assay for S. cerevisiae lifespan shortening project, permissive growth control (AID 705;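 active = growth inhibition above 25% in both replicates, a cutoff set 3 SD above the mean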). Conditions: OD615, 24 h, at 10 µM, stronger effect = higher value. In short, it runs like this: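 System: Engineered DeaD yeast | Buffer or medium: SC raffinose/galactose permissive medium | Incubation: Cells pre-grown 4 h, then 24 h compound exposure, 30 °C humidified | Measured by: Absorbance (optical density) at 615 nm | Read-out: Reduction in yeast growth (OD615)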

Assay [2] can be described thus: S. cerevisiae growth inhibition in restrictive medium, OD615, pilot screen, restrictive growth control, yeast lifespan reduction project (AID 706;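 active = growth inhibition above a set limit, 3 SD over mean compound inhibition, in both replicates, cut at about 43% in these data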;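 also: modified DeaD lifespan yeast strain shifted to restrictive glucose medium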). Particulars: OD615, 48 h, at 10 µM, stronger effect = higher value. In short, it runs like this: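 Material: modified S. cerevisiae; Medium: glucose-based CSMM-D restrictive medium; Compound dosing: one concentration, 10 µM final, 0.25% DMSO; Incubation: 48 h compound exposure at 30 °C; Measured by: OD615.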

The nature of assay [3]: doxorubicin toxicity protection in MRP-1 cells – H69AR cells, CellTiter-Glo, duplicate, MRP-1 activator project, pilot screen (AID 807;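 active = viability increase at or above a cutoff of the median across tested compounds plus 3 SD, cut at about 8.5% in these data, passing the limit was not always enough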;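 also: compound pretreatment 18-22 h then 72 h combined with doxorubicin; 0% = doxorubicin alone and 100% = vehicle without doxorubicin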). Particulars: H69AR viability with doxorubicin, CellTiter-Glo luminescence; at 10 µM; stronger effect = higher value. (In general: ATP-based viability assays read luminescence as a measure of living cells.)
Assay [4] in a line: viability of HCT116 without oncogenic beta-catenin – human colon tumor cells, pilot screen (AID 823;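 active = cell viability at or below a set limit in both duplicate runs, the limit being the all-compound median minus 4 SD, cut at about 23% in these data, passing the limit was not always enough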;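 also: 0% = wells killed by 20 µM Hyamine and 100% = untreated DMSO cell wells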). Particulars: HCT116 beta-catenin knockout viability, CellTiter-Glo, 60 h; at 10 µM; stronger effect = lower value.
Assay [5] in a line: viability of PTEN-null HCT116 cells – cell-based, HCT116 clonal line, CellTiter-Glo, pilot screen (AID 824).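 Also: 0% = 20 µM Hyamine control and 100% = vehicle cell control.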 Conditions: HCT116 PTEN-deleted viability, 60 h, at 10 µM, stronger effect = lower value.
Assay [6] is described as follows: RAM pathway blockade in budding yeast – dse1pr::URA3 reporter, 5-FOA selection, pilot screen (AID 869;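 active = inhibition over a set limit, the all-compound mean plus 3 SD, in both replicate runs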;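 also: 0% = DMSO wells with no growth and 100% = 10 µM 1-NA-PP1 with full growth; RAM network block rescues cells from 5-FOA so hits raise OD615 growth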). Conditions: S. cerevisiae dse1pr::URA3 5-FOA growth, OD615, 2 d; at 10 µM; stronger effect = higher value; strain carries analog-sensitive mutant Cbk1 kinase.
Assay [7] can be described thus: RAM signaling pathway blockade in yeast – S. cerevisiae, Pdr1DBD-CYC8 efflux-inhibited sensitized strain, primary screen (AID 1298;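 active = RAM network inhibition above 8.4% in each of two replicates, 3 SD over the compound average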;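 also: 0% = DMSO untreated cells without growth and 100% = 10 µM 1-NA-PP1 full growth; higher means more yeast growth rescued from 5-FOA killing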). Particulars: S. cerevisiae cbk1-as DSE1-URA3 strain, 5-FOA growth OD615, 2 d; at 50 µM; stronger effect = higher value.

Unmarked numbers belong to inactive results. Inconclusive results are not listed. Calls of active or inactive are those of the source.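 The calls were made as follows, unless noted: active = viability at or below 27.92% in each of two runs, the all-compound median minus 4 SD; inconclusive = no clear call, values can overlap the other calls; inactive = the rest.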

As a reminder, the viability is a read-out of living cells in per cent, often relative to untreated cells. By inhibition is commonly meant the change of the read-out against control, counted positive when it falls.

Turning to `O=C(Nc1nnc(CC(=O)N2CCCC2)s1)c1cnccn1`, the growth inhibition was -3.58% in assay [1] and 4.7% in assay [2]. Moreover, the viability increase in assay [3] was -1.2%. The viability is 104% in assay [4] and 100% in assay [5]. Further, the inhibition in assay [6] is 1.66%. Also, the RAM network inhibition in assay [7] is -0.94%.

Take `O=S(=O)(NCCc1csc(-c2cccnc2)n1)c1ccc(Cl)s1`: the growth inhibition in assay [1] was -15.7%; in assay [2], 13.1%. Further, the viability increase in assay [3] is 0.96%. Further, the figures for the viability in assay [4] and in assay [5] were 87.6% and 85.5%, respectively. The inhibition in assay [6] was 1.76%. Further, in assay [7], the RAM network inhibition was 3.12%.

For the compound `Cn1c(=O)oc2cc(S(=O)(=O)N3CCCC(C(=O)N4CC=C(c5ccccc5)CC4)C3)ccc21` (stereo unspecified), the figures for the growth inhibition in assay [1] and in assay [2] were -10.7% and 8.07%, respectively. For the same compound, the viability increase in assay [3] was -1.04%. The viability in assay [4] was 80.9%; in assay [5] it was 82.1%. Also, the inhibition in assay [6] was 1.17%. Further, in assay [7], the RAM network inhibition is 4.97%.

Consider `CCOc1ccc(N(CC(=O)NCCSc2ccccn2)S(C)(=O)=O)cc1`, for which the growth inhibition is 0.64% in assay [1] and 2.82% in assay [2]. Further, in assay [3], the viability increase was -3.63%. The figures for the viability in assay [4] and in assay [5] were 97.8% and 95.3%, respectively. In addition, the inhibition in assay [6] was 0.35%. Also, the RAM network inhibition in assay [7] was 3.38%.

`FC(F)(F)C12CC(c3ccccc3)=NCCN1CCN2` (stereo unspecified): the values for the growth inhibition in assay [1] and in assay [2] were -4.15% and 4.43%, respectively. Moreover, in assay [3], the viability increase is -1.23%. For the same compound, the figures for the viability in assay [4] and in assay [5] were 102% and 97.9%, respectively. The inhibition in assay [6] was 1.35%. Also, in assay [7], the RAM network inhibition was -0.53%.

Consider `CCOC(=O)CCc1n[nH]c(=O)[nH]c1=O`, for which the growth inhibition in assay [1] was -3.33%; in assay [2], 5.9%. Further, in assay [3], the viability increase is -0.23%. The viability in assay [4] is 102%; in assay [5], 104%. For the same compound, the inhibition in assay [6] was 1.46%. For the same compound, the RAM network inhibition in assay [7] is 0%.

With `Cc1ccnc(SCCn2c(N3CCCCC3)nc3c2c(=O)[nH]c(=O)n3C)n1`, the growth inhibition in assay [1] is -8.7%; in assay [2], -5.05%. Besides, the viability increase in assay [3] was 0.17%. Besides, the values for the viability in assay [4] and in assay [5] were 101% and 107%, respectively. Also, the inhibition in assay [6] was 1.52%. In assay [7], the RAM network inhibition is 2.14%.

With `OC(C#CCN1CCOCC1)c1cccs1` (stereo unspecified), the growth inhibition in assay [1] is -5.03%; in assay [2], 2.95%. In addition, the viability increase in assay [3] was -0.71%. For the same compound, the viability is 102% in assay [4] and 98.4% in assay [5]. The inhibition in assay [6] is 2.15%. The RAM network inhibition in assay [7] is 4.66%.

For `COC(=O)c1ccccc1NC(=O)Nc1nnc(N2CCCCC2C)s1` (stereo unspecified), the growth inhibition in assay [1] is -8.82%; in assay [2], 5.2%. The viability increase in assay [3] was -0.77%. Moreover, the figures for the viability in assay [4] and in assay [5] were 64.3% and 49.8%, respectively. Moreover, in assay [6], the inhibition is 0.815%. The RAM network inhibition in assay [7] was 1.05%.

Turning to `CCCCCSc1nc2c(c(=O)[nH]c(=O)n2C)n1CCc1ccccc1`, the figures for the growth inhibition in assay [1] and in assay [2] were -3.08% and -4.46%, respectively. The viability increase in assay [3] was -1.88%. The viability was 69.6% in assay [4] and 87% in assay [5]. Moreover, the inhibition in assay [6] is 2.75%. Further, in assay [7], the RAM network inhibition is 8.01%.

Regarding `CCCCn1c(NC(=O)c2ccccc2)nc2ccccc21`, the growth inhibition was 8.39% in assay [1] and -7.56% in assay [2]. For the same compound, in assay [3], the viability increase is -3.95%. In addition, the viability in assay [4] is 22.1% (active); in assay [5], 18.3% (active). Also, the inhibition in assay [6] is -0.145%. In addition, the RAM network inhibition in assay [7] is 3.88%.

Turning to `COc1ccc(N2C(=O)CCC(C(=O)N3CCC(C(N)=O)CC3)C2c2ccc(F)cc2)cc1` (stereo unspecified), the growth inhibition was -5.89% in assay [1] and -16.2% in assay [2]. Moreover, the viability increase in assay [3] was -0.33%. The viability in assay [4] was 99.6%; in assay [5], 102%. In assay [6], the inhibition is 1.6%. For the same compound, the RAM network inhibition in assay [7] is 3.66%.

With `COc1ccc(CCNC(=O)c2ccco2)cc1`, the growth inhibition is 13.4% in assay [1] and 8.97% in assay [2]. Moreover, the viability increase in assay [3] is -2.79%. The viability in assay [4] is 107%; in assay [5], 91.8%. Further, the inhibition in assay [6] is 1.58%. Further, the RAM network inhibition in assay [7] is -1.03%.

For the compound `CCN(CCCNS(=O)(=O)c1ccc2c(c1)CCN2C(C)=O)c1cccc(C)c1`, the growth inhibition is -4.96% in assay [1] and 9.51% in assay [2]. In addition, the viability increase in assay [3] was -2.74%. For the same compound, the viability in assay [4] is 75.3%; in assay [5], 82.5%. Further, the inhibition in assay [6] was 0.28%. Further, in assay [7], the RAM network inhibition was 4.1%.

`C=CCn1cc(C(=O)NCCCOC)c(=O)c2cc(S(=O)(=O)N3CCC(C)CC3)ccc21`: the growth inhibition in assay [1] is -10.6%; in assay [2] it was -19.6%. In addition, the viability increase in assay [3] was -3.54%. Also, the viability in assay [4] was 96.7%; in assay [5], 87%. Further, in assay [6], the inhibition is 1.56%. Also, the RAM network inhibition in assay [7] is -0.52%.

With `COc1cc2c(cc1OC)C1=C(C#N)CC/C(=N\S(=O)(=O)c3ccccc3)N1CC2`, the growth inhibition in assay [1] is -11.1%; in assay [2], -3.91%. Also, the viability increase in assay [3] was -4.28%. For the same compound, the viability is 97.8% in assay [4] and 87.8% in assay [5]. Also, the inhibition in assay [6] is 1.25%. Moreover, in assay [7], the RAM network inhibition is 2.61%.

As for `O=C(O)C1CCCCC1C(=O)NCc1cn2ccccc2n1` (stereo unspecified), the growth inhibition in assay [1] was -16.1%; in assay [2], -10.5%. Besides, the viability increase in assay [3] was -1.38%. Besides, the viability in assay [4] is 110%; in assay [5] it was 93.7%. Further, the inhibition in assay [6] is 0.43%. For the same compound, the RAM network inhibition in assay [7] was 9.11%.

Regarding `O=C(NCc1nc2ccccc2[nH]1)c1cccs1`, the growth inhibition was -13.9% in assay [1] and -1.7% in assay [2]. In addition, the viability increase in assay [3] is 0.55%. Further, the viability is 105% in assay [4] and 103% in assay [5]. Also, the inhibition in assay [6] is 2.04%. The RAM network inhibition in assay [7] is 5.75%.

The values are drawn from PubChem BioAssay.
